Assay results: ChEMBL document CHEMBL3124905, “Isothiocoumarin-3-carboxylic acid derivatives: synthesis, anticancer and antitrypanosomal activity evaluation” (Eur J Med Chem, 2014)
The source made the active and inactive calls. The calls are words filed in the database; no cut-off is given here.

Tests used:
[1] = Acute toxicity in ip dosed white mouse; assay type: organism-based; conditions: in vivo
Method in brief: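 White male mice, 23-25 g, dosed intraperitoneally with compound dissolved in 0.9% NaCl saline plus 1-2 drops Polysorbate 80 (Tween-80). Solutions prepared immediately before use. Doses ranged 100-1000 mg/kg, testing 4 or 5 doses with 6 animals per dose. LD50 derived by the Litchfield-Wilcoxon method.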

[2] = tested on: Trypanosoma brucei brucei; experiment: Antitrypanosomal activity against bloodstream form of Trypanosoma brucei brucei strain 90-13 assessed as inhibition of parasite growth at 10 ug/ml after 72 hrs by resazurin reduction test; assay type: functional; conditions: strain 90-13, 72 h
Method in brief: (§1)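 Trypanosoma brucei brucei 90-13 bloodstream forms, grown in HMI9 with 10% FCS at 37 °C under 5% CO2. Log-phase parasites were seeded at 10^5 cells/mL with or without inhibitor, with stocks prepared in DMSO. After 72 h, resazurin was added and fluorescence was read at 530/590 nm after a further 4 h. Percent growth inhibition was calculated versus drug-free parasites, with DMSO as control.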

[3] = tested on: Trypanosoma brucei brucei; experiment: Antitrypanosomal activity against bloodstream form of Trypanosoma brucei brucei strain 90-13 assessed as inhibition of parasite growth at 1 ug/ml after 72 hrs by resazurin reduction test; assay type: functional; conditions: strain 90-13, 72 h; method in brief: as §1
SF-268 = experiment: Anticancer activity against human SF268 cells assessed as cell growth at 100 uM after 48 hrs by SRB assay; assay type: functional; conditions: SF-268, 48 h, read-out: Activity
Method in brief: (§2)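 NCI one-dose primary screen on a three-line panel (breast MCF7, lung NCI-H460, CNS SF-268). Cells were inoculated and preincubated 24–48 h, then exposed to a single concentration of 10−4 M for 48 h. The endpoint was sulforhodamine B protein staining, and results are expressed as percent growth relative to untreated control cells. Negative values denote cytotoxicity.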

MCF7 = experiment: Anticancer activity against human MCF7 cells assessed as cell growth at 100 uM after 48 hrs by SRB assay; assay type: functional; conditions: MCF7, 48 h, read-out: Activity; method in brief: as §2
NCI-H460 [4] = experiment: Anticancer activity against human NCI-H460 cells assessed as cell growth at 100 uM after 48 hrs by SRB assay; assay type: functional; conditions: NCI-H460, 48 h, read-out: Activity; method in brief: as §2
[5] = (§3) Growth inhibition of human SF539 cells after 48 hrs by SRB assay; assay type: functional; conditions: SF-539, 48 h
Method in brief: (§4)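 NCI five-dose assay against the ~60-cell-line panel (nine cancer types). Tenfold dilutions from 10−4 to 10−8 M were used with continuous 48-h exposure and SRB absorbance readout. Percent growth was computed from time-zero, control and treated absorbances. GI50 is the concentration giving 50% lower net protein increase than controls. Values not reached are reported as beyond the tested range.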

SR = experiment: Growth inhibition of human SR cells after 48 hrs by SRB assay; assay type: functional
Method in brief: (§5)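 NCI ~60-cell-line five-dose screen. Cells were preincubated 24-48 h, then given compound at 10-fold dilutions from 10^-4 to 10^-8 M with 48 h continuous exposure. SRB protein stain was read by absorbance at time zero, in untreated control and with drug. GI50 was derived from [(Ti-Tz)/(C-Tz)]x100=50, TGI from Ti=Tz, and LC50 from [(Ti-Tz)/Tz]x100=-50.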

CAKI-1 = experiment: Growth inhibition of human CAKI-1 cells after 48 hrs by SRB assay; assay type: functional; method in brief: as §4
Hs-578T = experiment: Growth inhibition of human Hs 578T cells after 48 hrs by SRB assay; assay type: functional; method in brief: as §4
UO-31 = experiment: Growth inhibition of human UO31 cells after 48 hrs by SRB assay; assay type: functional; method in brief: as §5
OVCAR-4 = experiment: Growth inhibition of human OVCAR4 cells after 48 hrs by SRB assay; assay type: functional; method in brief: as §4
OVCAR-3 = experiment: Growth inhibition of human OVCAR3 cells after 48 hrs by SRB assay; assay type: functional; method in brief: as §4
SNB-75 = experiment: Growth inhibition of human SNB75 cells after 48 hrs by SRB assay; assay type: functional; method in brief: as §4
Malme-3M = experiment: Growth inhibition of human MALME-3M cells after 48 hrs by SRB assay; assay type: functional; method in brief: as §4
NCI-H322M = experiment: Growth inhibition of human NCI-H322M cells after 48 hrs by SRB assay; assay type: functional; method in brief: as §4
SF-539 = experiment: as §3; assay type: functional; method in brief: as §4
TK-10 = experiment: Growth inhibition of human TK10 cells after 48 hrs by SRB assay; assay type: functional; method in brief: as §5
ACHN = experiment: Growth inhibition of human ACHN cells after 48 hrs by SRB assay; assay type: functional; method in brief: as §4
786-0 [6] = experiment: Growth inhibition of human 786-0 cells after 48 hrs by SRB assay; assay type: functional; method in brief: as §4
OVCAR-8 = experiment: Growth inhibition of human OVCAR8 cells after 48 hrs by SRB assay; assay type: functional; method in brief: as §4
OVCAR-5 = experiment: Growth inhibition of human OVCAR5 cells after 48 hrs by SRB assay; assay type: functional; method in brief: as §4
UACC-62 = experiment: Growth inhibition of human UACC62 cells after 48 hrs by SRB assay; assay type: functional; method in brief: as §5
SF-295 = experiment: Growth inhibition of human SF295 cells after 48 hrs by SRB assay; assay type: functional; method in brief: as §4
HCC 2998 = experiment: Growth inhibition of human HCC2998 cells after 48 hrs by SRB assay; assay type: functional; method in brief: as §4
NCI-H522 = experiment: Growth inhibition of human NCI-H522 cells after 48 hrs by SRB assay; assay type: functional; method in brief: as §4
HOP69 = experiment: Growth inhibition of human […] cells after 48 hrs by SRB assay; assay type: functional; method in brief: as §4
A549 = experiment: Growth inhibition of human A549/ATCC cells after 48 hrs by SRB assay; assay type: functional; method in brief: as §4
MDA-MB-231 = experiment: Growth inhibition of human MDA-MB-231/ATCC cells after 48 hrs by SRB assay; assay type: functional; method in brief: as §4
PC-3 = experiment: Growth inhibition of human PC3 cells after 48 hrs by SRB assay; assay type: functional; method in brief: as §4
786-0 [7] = experiment: Growth inhibition of human 786-O cells after 48 hrs by SRB assay; assay type: functional; method in brief: as §4
M14 = experiment: Growth inhibition of human M14 cells after 48 hrs by SRB assay; assay type: functional; method in brief: as §4
LOX IMVI = experiment: Growth inhibition of human LOXIMVI cells after 48 hrs by SRB assay; assay type: functional; method in brief: as §4
U-251 = experiment: Growth inhibition of human U251 cells after 48 hrs by SRB assay; assay type: functional; method in brief: as §5
HCT-116 = experiment: Growth inhibition of human HCT116 cells after 48 hrs by SRB assay; assay type: functional; method in brief: as §4
NCI-H460 [8] = experiment: Growth inhibition of human NCI-H460 cells after 48 hrs by SRB assay; assay type: functional; method in brief: as §4
NCI-H23 = experiment: Growth inhibition of human NCI-H23 cells after 48 hrs by SRB assay; assay type: functional; method in brief: as §4
HOP-62 = experiment: Growth inhibition of human HOP62 cells after 48 hrs by SRB assay; assay type: functional; method in brief: as §4
RPMI18226 = experiment: Growth inhibition of human […] cells after 48 hrs by SRB assay; assay type: functional; method in brief: as §4
MOLT-4 = experiment: Growth inhibition of human MOLT4 cells after 48 hrs by SRB assay; assay type: functional; method in brief: as §4
MDA-MB-435 = experiment: Growth inhibition of human MDA-MB-435 cells after 48 hrs by SRB assay; assay type: functional; method in brief: as §4
KM12 = experiment: Growth inhibition of human KM12 cells after 48 hrs by SRB assay; assay type: functional; method in brief: as §4
CCRF-CEM = experiment: Growth inhibition of human CCRF-CEM cells after 48 hrs by SRB assay; assay type: functional; method in brief: as §4
SNB- = experiment: Growth inhibition of human SNB cells after 48 hrs by SRB assay; assay type: functional; method in brief: as §4
HOP-92 = experiment: Growth inhibition of human HOP92 cells after 48 hrs by SRB assay; assay type: functional; method in brief: as §4
BT-549 = experiment: Growth inhibition of human BT549 cells after 48 hrs by SRB assay; assay type: functional; method in brief: as §4
NCI/ADR-RES = experiment: Growth inhibition of human NCI/ADR-RES cells after 48 hrs by SRB assay; assay type: functional; method in brief: as §4
UACC-257 = experiment: Growth inhibition of human UACC257 cells after 48 hrs by SRB assay; assay type: functional; method in brief: as §5
SK-MEL-5 = experiment: Growth inhibition of human SK-MEL-5 cells after 48 hrs by SRB assay; assay type: functional; method in brief: as §4
EKVX = experiment: Growth inhibition of human EKVX cells after 48 hrs by SRB assay; assay type: functional; method in brief: as §4
RXF 393 = experiment: Growth inhibition of human RXF393 cells after 48 hrs by SRB assay; assay type: functional; method in brief: as §4

## O=C(Nc1cccc2ccccc12)c1cc2ccccc2c(=O)s1
[1]
  LD50: 410 mg/kg
[2]
  inhibition at 10 µg/mL: > 50%
[3]
  inhibition at 1 µg/mL: 60.8%

## COc1ccc2cc(C(=O)Nc3ccc(S(N)(=O)=O)cc3)sc(=O)c2c1OC
SF-268
  growth at 100 µM: 74%
MCF7
  growth at 100 µM: 72%
NCI-H460 [4]
  growth at 100 µM: 97%
[1]
  LD50: 870 mg/kg
[2]
  inhibition at 10 µg/mL: > 50%
[3]
  inhibition at 1 µg/mL: 59.8%

## Cc1cc(NC(=O)c2cc3ccccc3c(=O)s2)no1
SF-268
  growth at 100 µM: 86%
MCF7
  growth at 100 µM: 85%
NCI-H460 [4]
  growth at 100 µM: 31%
[5]
  GI50: 30.2 µM
[5]; read-out: pTGI (converted)
  TGI: > 100 µM
SR
  GI50: 339 nM
SR; read-out: pTGI (converted)
  TGI: > 100 µM

## O=C(Nc1nc(-c2ccccc2)cs1)c1cc2ccccc2c(=O)s1
[2]
  inhibition at 10 µg/mL: 7.36%
CAKI-1
  pGI50: inactive
  pTGI: inactive
Hs-578T
  pGI50: inactive
  pTGI: inactive
UO-31
  pGI50: inactive
  pTGI: inactive
OVCAR-4
  pGI50: inactive
  pTGI: inactive
OVCAR-3
  pGI50: inactive
  pTGI: inactive
SNB-75
  pGI50: inactive
  pTGI: inactive
Malme-3M
  pGI50: inactive
  pTGI: inactive
NCI-H322M
  pGI50: inactive
  pTGI: inactive
SF-539
  pGI50: inactive
  pTGI: inactive
TK-10
  pGI50: inactive
  pTGI: inactive
ACHN
  pGI50: inactive
  pTGI: inactive
786-0 [6]
  pGI50: inactive
  pTGI: inactive
OVCAR-8
  pGI50: inactive
  pTGI: inactive
OVCAR-5
  pGI50: inactive
  pTGI: inactive
UACC-62
  pGI50: inactive
  pTGI: inactive
SF-295
  pGI50: inactive
  pTGI: inactive
HCC 2998
  pGI50: inactive
  pTGI: inactive
NCI-H522
  pGI50: inactive
  pTGI: inactive
HOP69
  pGI50: inactive
  pTGI: inactive
A549
  pGI50: inactive
  pTGI: inactive
MDA-MB-231
  pGI50: inactive
  pTGI: inactive
PC-3
  pGI50: inactive
  pTGI: inactive
786-0 [7]
  pGI50: inactive
  pTGI: inactive
M14
  pGI50: inactive
  pTGI: inactive
LOX IMVI
  pGI50: inactive
  pTGI: inactive
U-251
  pGI50: inactive
  pTGI: inactive
HCT-116
  pGI50: inactive
  pTGI: inactive
NCI-H460 [8]
  pGI50: inactive
  pTGI: inactive
NCI-H23
  pGI50: inactive
  pTGI: inactive
HOP-62
  pGI50: inactive
  pTGI: inactive
RPMI18226
  pGI50: inactive
  pTGI: inactive
MOLT-4
  pGI50: inactive
  pTGI: inactive
[3]
  inhibition at 1 µg/mL: 44.2%
MDA-MB-435
  pGI50: inactive
  pTGI: inactive
KM12
  pGI50: inactive
  pTGI: inactive
SR
  pGI50: inactive
  pTGI: inactive
CCRF-CEM
  pGI50: inactive
  pTGI: inactive
SNB-
  pGI50: inactive
  pTGI: inactive
HOP-92
  pGI50: inactive
  pTGI: inactive
BT-549
  pGI50: inactive
  pTGI: inactive
NCI/ADR-RES
  pGI50: inactive
  pTGI: inactive
UACC-257
  pGI50: inactive
  pTGI: inactive
SK-MEL-5
  pGI50: inactive
  pTGI: inactive
EKVX
  pGI50: inactive
  pTGI: inactive
RXF 393
  pGI50: inactive
  pTGI: inactive
